# The source made the active and inactive calls. The rule behind the calls is not given here.
# Assays:
# [1] = tested on: LNCaP; experiment: Inhibition of prostate specific antigen expression in human LNCAP cells at 100 to 1000 nM in presence of fetal bovine serum; type: functional, cell-based
# [2] = tested on: LNCaP; experiment: Inhibition of prostate specific antigen secretion in human LNCAP cells expressing androgen receptor at 1.25 to 10 uM in presence of charcoal stripped serum; type: functional, cell-based
# Procedure, shortened: (§1)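 LNCaP/AR cells were made by viral infection with an AR cDNA to express 3–5 fold higher AR levels, mimicking CRPC. They were assayed in charcoal-stripped serum to mimic androgen depletion. Read-out was PSA level, with DMSO as the vehicle.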
# [3] = target: T1, Androgen receptor (Rattus norvegicus) (UniProt P15207); experiment: Antagonist activity at androgen receptor in rat prostate gland at 1.25 to 10 uM by luciferase reporter gene assay; type: functional, tissue-based
# T1 sequence (whole entry): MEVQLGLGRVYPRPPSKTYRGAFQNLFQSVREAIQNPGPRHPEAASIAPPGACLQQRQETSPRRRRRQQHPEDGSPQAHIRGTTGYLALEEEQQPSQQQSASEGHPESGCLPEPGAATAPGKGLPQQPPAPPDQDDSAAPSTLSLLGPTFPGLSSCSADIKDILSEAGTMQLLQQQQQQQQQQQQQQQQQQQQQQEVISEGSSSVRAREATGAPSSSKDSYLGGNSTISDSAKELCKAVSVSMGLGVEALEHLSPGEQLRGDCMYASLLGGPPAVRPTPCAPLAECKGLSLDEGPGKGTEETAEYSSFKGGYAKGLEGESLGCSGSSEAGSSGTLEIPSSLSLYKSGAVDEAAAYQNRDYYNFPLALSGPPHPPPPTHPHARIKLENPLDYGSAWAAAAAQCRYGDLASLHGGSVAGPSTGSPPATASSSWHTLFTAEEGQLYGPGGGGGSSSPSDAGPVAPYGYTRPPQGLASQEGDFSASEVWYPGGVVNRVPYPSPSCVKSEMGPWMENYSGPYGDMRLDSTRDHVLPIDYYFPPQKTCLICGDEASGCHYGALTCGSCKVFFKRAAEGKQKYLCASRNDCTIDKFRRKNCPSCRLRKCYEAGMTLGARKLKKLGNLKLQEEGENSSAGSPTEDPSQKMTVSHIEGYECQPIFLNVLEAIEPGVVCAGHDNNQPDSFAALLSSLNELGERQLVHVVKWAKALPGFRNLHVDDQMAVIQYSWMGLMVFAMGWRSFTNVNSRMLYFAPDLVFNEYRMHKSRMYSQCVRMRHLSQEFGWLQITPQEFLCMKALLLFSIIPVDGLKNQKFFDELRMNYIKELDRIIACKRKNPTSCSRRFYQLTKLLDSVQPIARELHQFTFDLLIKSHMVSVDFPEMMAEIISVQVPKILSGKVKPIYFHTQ
# [4] = target: T1, Androgen receptor (Rattus norvegicus); experiment: Antagonist activity at androgen receptor in rat prostate gland at 0.625 to 20 uM by luciferase reporter gene assay; type: functional, tissue-based
# [5] = tested on: LNCaP; experiment: Inhibition of prostate specific antigen expression in human LNCAP cells at 1.25 to 10 uM in presence of fetal bovine serum; type: functional, cell-based
# [6] = tested on: LNCaP; experiment: Inhibition of prostate specific antigen expression in human LNCAP cells at 0.625 to 20 uM in presence of fetal bovine serum; type: functional, cell-based
# [7] = tested on: LNCaP; experiment: Inhibition of prostate specific antigen expression in human LNCAP cells in presence of fetal bovine serum; type: functional, cell-based
# [8] = tested on: LNCaP; experiment: Inhibition of prostate specific antigen expression in human LNCAP cells at 0.625 to 5 uM in presence of fetal bovine serum; type: functional, cell-based
# [9] = tested on: LNCaP; experiment: Inhibition of prostate specific antigen secretion in human LNCAP cells expressing androgen receptor at 100 to 1000 nM in presence of charcoal stripped serum; type: functional, cell-based; procedure, shortened: as §1
smiles,measurement,setting,value
CN(C)C(=O)CCCc1ccc(N2C(=S)N(c3ccc(C#N)c(C(F)(F)F)c3)C(=O)C23CCC3)cc1,Activity,[1],Active
CS(=O)(=O)N1CCN(c2ccc(N3C(=S)N(c4ccc(C#N)c(C(F)(F)F)c4)C(=O)C34CCC4)cc2)CC1,inhibition,[2],Active
COC(=O)c1ccc(N2C(=S)N(c3ccc(C#N)c(C(F)(F)F)c3)C(=O)C2(C)C)cc1,Activity,[3],Active
CCC1(C)C(=O)N(c2ccc(C#N)c(C(F)(F)F)c2)C(=S)N1c1ccc(C)cc1 (stereo not drawn),Activity,[4],inactive
Cc1ccc(N2/C(=N/c3ccc(C#N)c(C(F)(F)F)c3)S/C(=N\C(=S)Nc3ccc(C#N)c(C(F)(F)F)c3)C2(C)C)cc1,Activity,[5],Active
same,Activity,[3],Active
Cc1ccc(N2C(=S)N(c3ccc(C#N)c(C(F)(F)F)c3)/C(=N\C(=S)Nc3ccccc3)C23CCC3)cc1,Activity,[5],Active
same,Activity,[3],Active
N#Cc1ccc(N2C(=O)C3(CCC3)N(c3ccc(N4CCNCC4)cc3)C2=S)cc1C(F)(F)F,inhibition,[2],Active
N#Cc1ccc(N2C(=O)C3(CCC3)N(c3ccc(CCCC(N)=O)cc3)C2=S)cc1C(F)(F)F,inhibition,[2],Active
Cc1ccc(N2C(=S)N(c3ccc(C#N)c(C(F)(F)F)c3)/C(=N\C(=S)Nc3ccc(C#N)c(C(F)(F)F)c3)C2(C)C)cc1,Activity,[5],Active
same,Activity,[3],Active
CCC1(C)C(=O)N(c2ccc(C)cc2)C(=S)N1c1ccc(C#N)c(C(F)(F)F)c1 (stereo not drawn),Activity,[4],inactive
CC1(C)C(=O)N(c2ccc(C#N)c(C(F)(F)F)c2)C(=S)N1CCCCCN=[N+]=[N-],Activity,[6],Active
Cc1ccc(N2/C(=N/c3ccc(C#N)c(C(F)(F)F)c3)S/C(=N\C(=S)Nc3ccc(C#N)c(C(F)(F)F)c3)C23CCC3)cc1,Activity,[5],Active
same,Activity,[3],Active
N#Cc1ccc(N2C(=O)C3(CCC3)N(c3ccc(CO)cc3)C2=S)cc1C(F)(F)F,IC50,[7],200 nM
N#Cc1ccc(N2C(=O)C3(CCC3)N(c3ccc(/C=C/C(N)=O)cc3)C2=S)cc1C(F)(F)F,IC50,[7],100 nM
CC1(C)C(=O)N(c2ccc(C#N)c(C(F)(F)F)c2)C(=S)N1c1ccc(N)cc1,Activity,[4],Active
same,Activity,[6],Active
CCC1(CC)C(=O)N(c2ccc(C#N)c(C(F)(F)F)c2)C(=S)N1c1ccc(C)cc1,Activity,[4],inactive
Cc1ccc(N2C(=S)N(c3ccc(C#N)c(C(F)(F)F)c3)/C(=N\C(=S)Nc3ccc(C#N)c(C(F)(F)F)c3)C2(C)CF)cc1 (stereo not drawn),Activity,[5],Active
same,Activity,[3],Active
CCC1C(=O)N(c2ccc(C#N)c(C(F)(F)F)c2)C(=S)N1c1ccc(C)cc1 (stereo not drawn),Activity,[4],inactive
N#Cc1ccc(N2C(=O)C3(CCC3)N(c3ccc(O)cc3F)C2=S)cc1C(F)(F)F,Activity,[3],Active
Cc1ccc(N2C(=S)N(c3ccc(C#N)c(C(F)(F)F)c3)/C(=N\C(=S)Nc3ccc(C#N)c(C(F)(F)F)c3)C23CCC3)cc1,Activity,[5],Active
same,Activity,[3],Active
Cc1ccc(N2C(=S)N(c3ccc(C#N)c(C(F)(F)F)c3)C(=O)C2(CCl)CCl)cc1,Activity,[8],inactive
N#CCCCc1ccc(N2C(=S)N(c3ccc(C#N)c(C(F)(F)F)c3)C(=O)C23CCC3)cc1,Activity,[1],Active
N#Cc1ccc(N2C(=O)C3(CCC3)N(c3ccc(CCC(=O)NCCO)cc3)C2=S)cc1C(F)(F)F,inhibition,[2],Active
N#Cc1ccc(N2C(=O)C3(CCC3)N(c3ccc(C=O)cc3)C2=S)cc1C(F)(F)F,IC50,[7],200 nM
CC/N=C1\N(c2ccc(C#N)c(C(F)(F)F)c2)C(=S)N(c2ccc(C)cc2)C1(C)C,Activity,[5],Active
same,Activity,[3],Active
N#Cc1ccc(N2C(=O)C3(CCC3)N(c3ccc(/C=C/CO)cc3)C2=S)cc1C(F)(F)F,IC50,[7],100 nM
CC1(C)C(=O)N(c2ccc(C#N)c(C(F)(F)F)c2)C(=S)N1c1ccc(N=[N+]=[N-])cc1,Activity,[4],Active
same,Activity,[6],Active
CC1(C)C(=S)N(c2ccc(C#N)c(C(F)(F)F)c2)C(=S)N1c1ccc(O)cc1,Activity,[8],Active
CC1(C)C(=O)N(c2ccc(C#N)c(C(F)(F)F)c2)C(=S)N1c1ccc(O)cc1,Activity,[8],Active
same,Activity,[4],Active
same,Activity,[6],Active
CS(=O)(=O)c1ccc(N2C(=S)N(c3ccc(C#N)c(C(F)(F)F)c3)C(=O)C23CCC3)cc1,Activity,[3],Active
Cc1ccc(N2C(=S)N(c3ccc(C#N)c(C(F)(F)F)c3)C(=O)C23CCCC3)cc1,Activity,[5],Active
same,Activity,[6],Active
Cc1ccc(N2CC(=O)N(c3ccc(C#N)c(C(F)(F)F)c3)C2=S)cc1,Activity,[4],inactive
Cc1ccc(N2C(=S)N(c3ccc(C#N)c(C(F)(F)F)c3)C(=O)C23CCCCCCC3)cc1,Activity,[6],inactive
Cc1ccc(N2C(=S)N(c3ccc(C#N)c(C(F)(F)F)c3)C(=O)C23CCN(C)CC3)cc1,Activity,[6],inactive
CC1(C)C(=O)N(c2ccc(C#N)c(C(F)(F)F)c2)C(=S)N1CCCN=[N+]=[N-],Activity,[6],Active
Cc1ccc(N2C(=S)N(c3ccc(C#N)c(C(F)(F)F)c3)C(=N)C23CCC3)cc1,Activity,[5],Active
same,Activity,[8],Active
CC(O)c1ccc(N2C(=S)N(c3ccc(C#N)c(C(F)(F)F)c3)C(=O)C23CCC3)cc1 (stereo not drawn),IC50,[7],200 nM
N#Cc1ccc(N2C(=O)C3(CCC3)N(c3ccccc3C(=O)O)C2=S)cc1C(F)(F)F,Activity,[8],inactive
CC1(C)C(=O)N(c2ccc(C#N)c(C(F)(F)F)c2)C(=S)N1CCCCO,Activity,[5],Active
same,Activity,[6],Active
CC1(C)C(=O)N(c2ccc(C#N)c(C(F)(F)F)c2)C(=S)N1c1ccc(C(F)(F)F)cc1,Activity,[5],Active
Cc1ccc(N2C(=S)N(c3ccc(C#N)c(C(F)(F)F)c3)C(=O)C2(C)CF)cc1 (stereo not drawn),Activity,[8],Active
CC1(C)C(=O)N(c2ccc(C#N)c(C(F)(F)F)c2)C(=S)N1CCCCCCN=[N+]=[N-],Activity,[6],Active
CCCC1C(=O)N(c2ccc(C#N)c(C(F)(F)F)c2)C(=S)N1c1ccc(C)cc1 (stereo not drawn),Activity,[4],inactive
Cc1ccccc1N1C(=S)N(c2ccc(C#N)c(C(F)(F)F)c2)C(=O)C12CCC2,Activity,[8],Active
N#Cc1ccc(N2C(=O)C3(CCC3)N(c3ccc(CCC(N)=O)cc3)C2=S)cc1C(F)(F)F,inhibition,[2],Active
CNC(=O)c1ccc(N2C(=S)N(c3ccc(C#N)c(C(F)(F)F)c3)C(=O)C2(C)C)cc1F,Activity,[9],Active
CCC1(CC)C(=O)N(c2ccc(C)cc2)C(=S)N1c1ccc(C#N)c(C(F)(F)F)c1,Activity,[4],inactive
CNC(=O)c1ccc(N2C(=S)N(c3ccc(C#N)c(C(F)(F)F)c3)C(=O)C23CCC3)cc1,Activity,[3],Active
CNC(=O)CCc1ccc(N2C(=S)N(c3ccc(C#N)c(C(F)(F)F)c3)C(=O)C23CCC3)cc1,inhibition,[2],Active
N#Cc1ccc(N2C(=O)C3(CCC3)N(c3ccc(O)cc3)C2=S)cc1C(F)(F)F,Activity,[5],Active
CC1(C)C(=O)N(c2ccc(C#N)c(C(F)(F)F)c2)C(=S)N1CCCCCCCN=[N+]=[N-],Activity,[6],Active
CC1(C)C(=O)N(c2ccc(C#N)c(C(F)(F)F)c2)C(=S)N1c1ccccc1,Activity,[4],Active
same,Activity,[6],Active
Cc1ccc(N2C(=S)N(c3ccc(C#N)c(C(F)(F)F)c3)C(=O)C2C)cc1 (stereo not drawn),Activity,[4],inactive
N#Cc1ccc(N2C(=O)C3(CCC3)N(c3ccc(-c4ccccc4)cc3)C2=S)cc1C(F)(F)F,Activity,[5],Active
CNC(=O)c1ccc(N2C(=S)N(c3ccc(C#N)c(C(F)(F)F)c3)C(=O)C2(C)C)cc1,Activity,[3],Active
CNC(=O)c1ccc(N2C(=S)N(c3ccc(C#N)c(C(F)(F)F)c3)C(=O)C23CCCC3)cc1F,Activity,[9],Active
Cc1ccc(N2C(=S)N(c3ccc(C#N)c(C(F)(F)F)c3)C(=O)C23CCCCCC3)cc1,Activity,[6],inactive
C/N=C1\N(c2ccc(C#N)c(C(F)(F)F)c2)C(=S)N(c2ccc(C)cc2)C12CCC2,Activity,[5],Active
same,Activity,[3],Active
Cc1ccc(N2C(=S)N(c3ccc(C#N)c(C(F)(F)F)c3)C(=O)C23CCCCC3)cc1,Activity,[6],inactive
Cc1ccc(N2C(=S)N(c3ccc(C#N)c(C(F)(F)F)c3)C(=N)C2(C)C)cc1,Activity,[8],Active
CC1(C)C(=O)N(c2ccc(C#N)c(C(F)(F)F)c2)C(=O)N1c1ccc(O)cc1,Activity,[8],Active
same,Activity,[3],Active

# Reference: ChEMBL document CHEMBL1155462, “Structure-activity relationship for thiohydantoin androgen receptor antagonists for castration-resistant prostate cancer (CRPC)” (J Med Chem, 2010)
